{
  "source": "ChEMBL document CHEMBL1649281",
  "about": "“Detection of the novel extended-spectrum beta-lactamase OXA-161 from a plasmid-located integron in Pseudomonas aeruginosa clinical isolates from Spain” (2009)",
  "assay_type_in_all_cases": "functional",
  "key": {"Pseudomonas aeruginosa [1]": {"test_system": "Pseudomonas aeruginosa", "assay": "Antibacterial activity against Pseudomonas aeruginosa PAO1 by CLSI broth microdilution method", "how_it_was_run": "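MIC by standard CLSI broth microdilution, tested with carbenicillin, ceftazidime, and ceftazidime plus clavulanate at 4 μg/ml. P. aeruginosa PAO1 was the recipient strain, with transformants produced by electroporation and selected on LB agar with 20 μg/ml ceftazidime.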"}, "Pseudomonas aeruginosa [2]": {"test_system": "Pseudomonas aeruginosa", "assay": "Antibacterial activity against Pseudomonas aeruginosa PAO1 harboring Pseudomonas aeruginosa plasmid DNA isolated from wound infection of patient by CLSI broth microdilution method", "how_it_was_run": "(§1)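 Plasmid DNA from the clinical isolate was electroporated into PAO1, and transformants were selected on LB agar with 20 μg/ml ceftazidime. Transformants were confirmed by double-disk synergy test and PCR. CLSI broth microdilution MICs were determined for carbenicillin, ceftazidime, and ceftazidime plus fixed 4 μg/ml clavulanate.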"}, "Pseudomonas aeruginosa [3]": {"test_system": "Pseudomonas aeruginosa", "assay": "Antibacterial activity against Pseudomonas aeruginosa PAO1 harboring Pseudomonas aeruginosa plasmid DNA lung biopsy specimen of patient by CLSI broth microdilution method", "how_it_was_run": "as §1"}, "Pseudomonas aeruginosa [4]": {"test_system": "Pseudomonas aeruginosa", "assay": "Antibacterial activity against Pseudomonas aeruginosa PAO1 harboring cloned pUCPOXA-2 by CLSI broth microdilution method", "how_it_was_run": "(§2)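 CLSI standard broth microdilution MICs were determined for carbenicillin, ceftazidime, and ceftazidime plus clavulanate held at a fixed 4 μg/ml.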"}, "Pseudomonas aeruginosa [5]": {"test_system": "Pseudomonas aeruginosa", "assay": "Antibacterial activity against Pseudomonas aeruginosa PAO1 harboring cloned pUCPOXA-161 by CLSI broth microdilution method", "how_it_was_run": "as §2"}, "Pseudomonas aeruginosa [6]": {"test_system": "Pseudomonas aeruginosa", "assay": "Antibacterial activity against Pseudomonas aeruginosa isolated from wound infection of patient by CLSI broth microdilution method", "how_it_was_run": "as §2"}, "Pseudomonas aeruginosa [7]": {"test_system": "Pseudomonas aeruginosa", "assay": "Antibacterial activity against Pseudomonas aeruginosa isolated from lung biopsy specimen of patient by CLSI broth microdilution method", "how_it_was_run": "as §2"}, "Pseudomonas aeruginosa [8]": {"test_system": "Pseudomonas aeruginosa", "assay": "Antibacterial activity against Pseudomonas aeruginosa PAO1 harboring Pseudomonas aeruginosa plasmid DNA lung biopsy specimen of patient by Etest"}, "Pseudomonas aeruginosa [9]": {"test_system": "Pseudomonas aeruginosa", "assay": "Antibacterial activity against Pseudomonas aeruginosa PAO1 harboring Pseudomonas aeruginosa plasmid DNA isolated from wound infection of patient by Etest"}, "Pseudomonas aeruginosa [10]": {"test_system": "Pseudomonas aeruginosa", "assay": "Antibacterial activity against Pseudomonas aeruginosa PAO1 by Etest"}, "Pseudomonas aeruginosa [11]": {"test_system": "Pseudomonas aeruginosa", "assay": "Antibacterial activity against Pseudomonas aeruginosa isolated from wound infection of patient by Etest"}, "Pseudomonas aeruginosa [12]": {"test_system": "Pseudomonas aeruginosa", "assay": "Antibacterial activity against Pseudomonas aeruginosa isolated from lung biopsy specimen of patient by Etest"}, "Pseudomonas aeruginosa [13]": {"test_system": "Pseudomonas aeruginosa", "assay": "Antibacterial activity against Pseudomonas aeruginosa PAO1 harboring cloned pUCPOXA-2 by Etest"}, "Pseudomonas aeruginosa [14]": {"test_system": "Pseudomonas aeruginosa", "assay": "Antibacterial activity against Pseudomonas aeruginosa PAO1 harboring cloned pUCPOXA-161 by Etest"}},
  "data": [
    {"compound": "CC1(C)S[C@@H]2[C@H](NC(=O)C(C(=O)O)c3ccccc3)C(=O)N2[C@H]1C(=O)O", "note": "(stereo not given in full) [CARBENICILLIN]", "values": [
      {"measurement": "MIC", "setting": "Pseudomonas aeruginosa [1]", "result": 32, "unit": "µg/mL"},
      {"measurement": "MIC", "setting": "Pseudomonas aeruginosa [2]", "result": 128, "unit": "µg/mL"},
      {"measurement": "MIC", "setting": "Pseudomonas aeruginosa [3]", "result": 128, "unit": "µg/mL"},
      {"measurement": "MIC", "setting": "Pseudomonas aeruginosa [4]", "result": "> 256", "unit": "µg/mL"},
      {"measurement": "MIC", "setting": "Pseudomonas aeruginosa [5]", "result": 128, "unit": "µg/mL"},
      {"measurement": "MIC", "setting": "Pseudomonas aeruginosa [6]", "result": 128, "unit": "µg/mL"},
      {"measurement": "MIC", "setting": "Pseudomonas aeruginosa [7]", "result": 128, "unit": "µg/mL"}
    ]},
    {"compound": "CC(C)(O/N=C(\\C(=O)N[C@@H]1C(=O)N2C(C(=O)[O-])=C(C[n+]3ccccc3)CS[C@H]12)c1csc(N)n1)C(=O)O", "note": "[CEFTAZIDIME]", "values": [
      {"measurement": "MIC", "setting": "Pseudomonas aeruginosa [1]", "result": 2, "unit": "µg/mL"},
      {"measurement": "MIC", "setting": "Pseudomonas aeruginosa [2]", "result": 128, "unit": "µg/mL"},
      {"measurement": "MIC", "setting": "Pseudomonas aeruginosa [3]", "result": 128, "unit": "µg/mL"},
      {"measurement": "MIC", "setting": "Pseudomonas aeruginosa [4]", "result": 8, "unit": "µg/mL"},
      {"measurement": "MIC", "setting": "Pseudomonas aeruginosa [5]", "result": 64, "unit": "µg/mL"},
      {"measurement": "MIC", "setting": "Pseudomonas aeruginosa [6]", "result": "> 256", "unit": "µg/mL"},
      {"measurement": "MIC", "setting": "Pseudomonas aeruginosa [7]", "result": "> 256", "unit": "µg/mL"}
    ]},
    {"compound": "NC[C@H]1O[C@H](O[C@H]2[C@H](O)[C@@H](O[C@H]3O[C@H](CO)[C@@H](O)[C@H](N)[C@H]3O)[C@H](N)C[C@@H]2N)[C@H](N)C[C@@H]1O", "note": "[TOBRAMYCIN]", "values": [
      {"measurement": "MIC", "setting": "Pseudomonas aeruginosa [8]", "result": 12, "unit": "µg/mL"},
      {"measurement": "MIC", "setting": "Pseudomonas aeruginosa [9]", "result": 12, "unit": "µg/mL"},
      {"measurement": "MIC", "setting": "Pseudomonas aeruginosa [10]", "result": 1, "unit": "µg/mL"},
      {"measurement": "MIC", "setting": "Pseudomonas aeruginosa [11]", "result": 48, "unit": "µg/mL"},
      {"measurement": "MIC", "setting": "Pseudomonas aeruginosa [12]", "result": 64, "unit": "µg/mL"}
    ]},
    {"compound": "C[C@@H](O)[C@H]1C(=O)N2C(C(=O)O)=C(SCCNC=N)C[C@H]12", "note": "[IMIPENEM ANHYDROUS]", "values": [
      {"measurement": "MIC", "setting": "Pseudomonas aeruginosa [8]", "result": 1, "unit": "µg/mL"},
      {"measurement": "MIC", "setting": "Pseudomonas aeruginosa [9]", "result": 1, "unit": "µg/mL"},
      {"measurement": "MIC", "setting": "Pseudomonas aeruginosa [10]", "result": 1.5, "unit": "µg/mL"},
      {"measurement": "MIC", "setting": "Pseudomonas aeruginosa [11]", "result": 16, "unit": "µg/mL"},
      {"measurement": "MIC", "setting": "Pseudomonas aeruginosa [12]", "result": 32, "unit": "µg/mL"},
      {"measurement": "MIC", "setting": "Pseudomonas aeruginosa [13]", "result": 1.5, "unit": "µg/mL"},
      {"measurement": "MIC", "setting": "Pseudomonas aeruginosa [14]", "result": 1.5, "unit": "µg/mL"}
    ]},
    {"compound": "C[C@@H](O)[C@H]1C(=O)N2C(C(=O)O)=C(S[C@@H]3CN[C@H](C(=O)N(C)C)C3)[C@H](C)[C@H]12", "note": "[MEROPENEM]", "values": [
      {"measurement": "MIC", "setting": "Pseudomonas aeruginosa [8]", "result": 0.75, "unit": "µg/mL"},
      {"measurement": "MIC", "setting": "Pseudomonas aeruginosa [9]", "result": 0.75, "unit": "µg/mL"},
      {"measurement": "MIC", "setting": "Pseudomonas aeruginosa [10]", "result": 0.38, "unit": "µg/mL"},
      {"measurement": "MIC", "setting": "Pseudomonas aeruginosa [11]", "result": 6, "unit": "µg/mL"},
      {"measurement": "MIC", "setting": "Pseudomonas aeruginosa [12]", "result": 8, "unit": "µg/mL"},
      {"measurement": "MIC", "setting": "Pseudomonas aeruginosa [13]", "result": 0.38, "unit": "µg/mL"},
      {"measurement": "MIC", "setting": "Pseudomonas aeruginosa [14]", "result": 0.5, "unit": "µg/mL"}
    ]},
    {"compound": "NCC[C@H](O)C(=O)N[C@@H]1C[C@H](N)[C@@H](O[C@H]2O[C@H](CN)[C@@H](O)[C@H](O)[C@H]2O)[C@H](O)[C@H]1O[C@H]1O[C@H](CO)[C@@H](O)[C@H](N)[C@H]1O", "note": "[AMIKACIN]", "values": [
      {"measurement": "MIC", "setting": "Pseudomonas aeruginosa [8]", "result": 12, "unit": "µg/mL"},
      {"measurement": "MIC", "setting": "Pseudomonas aeruginosa [9]", "result": 12, "unit": "µg/mL"},
      {"measurement": "MIC", "setting": "Pseudomonas aeruginosa [10]", "result": 3, "unit": "µg/mL"},
      {"measurement": "MIC", "setting": "Pseudomonas aeruginosa [11]", "result": 32, "unit": "µg/mL"},
      {"measurement": "MIC", "setting": "Pseudomonas aeruginosa [12]", "result": 64, "unit": "µg/mL"}
    ]},
    {"compound": "COLISTIN", "values": [
      {"measurement": "MIC", "setting": "Pseudomonas aeruginosa [8]", "result": 2, "unit": "µg/mL"},
      {"measurement": "MIC", "setting": "Pseudomonas aeruginosa [9]", "result": 2, "unit": "µg/mL"},
      {"measurement": "MIC", "setting": "Pseudomonas aeruginosa [10]", "result": 2, "unit": "µg/mL"},
      {"measurement": "MIC", "setting": "Pseudomonas aeruginosa [11]", "result": 2, "unit": "µg/mL"},
      {"measurement": "MIC", "setting": "Pseudomonas aeruginosa [12]", "result": 2, "unit": "µg/mL"}
    ]},
    {"compound": "CO/N=C(\\C(=O)N[C@@H]1C(=O)N2C(C(=O)[O-])=C(C[N+]3(C)CCCC3)CS[C@H]12)c1csc(N)n1", "values": [
      {"measurement": "MIC", "setting": "Pseudomonas aeruginosa [8]", "result": 8, "unit": "µg/mL"},
      {"measurement": "MIC", "setting": "Pseudomonas aeruginosa [9]", "result": 8, "unit": "µg/mL"},
      {"measurement": "MIC", "setting": "Pseudomonas aeruginosa [10]", "result": 1, "unit": "µg/mL"},
      {"measurement": "MIC", "setting": "Pseudomonas aeruginosa [11]", "result": 16, "unit": "µg/mL"},
      {"measurement": "MIC", "setting": "Pseudomonas aeruginosa [12]", "result": 12, "unit": "µg/mL"}
    ]},
    {"compound": "GENTAMICIN", "values": [
      {"measurement": "MIC", "setting": "Pseudomonas aeruginosa [8]", "result": 8, "unit": "µg/mL"},
      {"measurement": "MIC", "setting": "Pseudomonas aeruginosa [9]", "result": 12, "unit": "µg/mL"},
      {"measurement": "MIC", "setting": "Pseudomonas aeruginosa [10]", "result": 2, "unit": "µg/mL"},
      {"measurement": "MIC", "setting": "Pseudomonas aeruginosa [11]", "result": 32, "unit": "µg/mL"},
      {"measurement": "MIC", "setting": "Pseudomonas aeruginosa [12]", "result": 64, "unit": "µg/mL"}
    ]},
    {"compound": "CCN1CCN(C(=O)N[C@@H](C(=O)N[C@@H]2C(=O)N3[C@@H]2SC(C)(C)[C@@H]3C(=O)O)c2ccccc2)C(=O)C1=O", "note": "[PIPERACILLIN]", "values": [
      {"measurement": "MIC", "setting": "Pseudomonas aeruginosa [8]", "result": 32, "unit": "µg/mL"},
      {"measurement": "MIC", "setting": "Pseudomonas aeruginosa [9]", "result": 16, "unit": "µg/mL"},
      {"measurement": "MIC", "setting": "Pseudomonas aeruginosa [10]", "result": 2, "unit": "µg/mL"},
      {"measurement": "MIC", "setting": "Pseudomonas aeruginosa [11]", "result": 24, "unit": "µg/mL"},
      {"measurement": "MIC", "setting": "Pseudomonas aeruginosa [12]", "result": 24, "unit": "µg/mL"},
      {"measurement": "MIC", "setting": "Pseudomonas aeruginosa [13]", "result": 48, "unit": "µg/mL"},
      {"measurement": "MIC", "setting": "Pseudomonas aeruginosa [14]", "result": 24, "unit": "µg/mL"}
    ]}
  ]
}
